# ChEMBL document CHEMBL1145471, “Small molecule regulators of autophagy identified by an image-based high-throughput screen” (Proc Natl Acad Sci U S A, 2007)
# Key:
# Format in all cases: functional
# [1] = system: H4; test: Increase in light chain 3-GFP+ autophagosome vesicle area per cell in human H4 cells at 4.5 uM after 24 hrs by high throughput fluorescence microscopy relative to control
# Method in brief: (§1)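 H4 cells stably expressing LC3-GFP, seeded in 96-well plates and exposed to compound for 24 h; screening concentrations were 3–12 μM, with rapamycin 0.22 μM and bafilomycin A1 0.40 μM. Cells fixed in 4% paraformaldehyde and stained with 3 μg/ml DAPI. Number, size and intensity of LC3-GFP spots measured by high-throughput fluorescence microscopy and expressed as percent of DMSO-treated wells. Rapamycin was the positive control. Triplicate wells, mean ± SD; experiments repeated three times.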
# [2] = system: H4; test: Increase in light chain 3-GFP+ autophagosome vesicle intensity per cell in human H4 cells at 4.5 uM after 24 hrs by high throughput fluorescence microscopy relative to control
# Method in brief: (§2)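 H4 cells stably expressing LC3-GFP were grown in DMEM with 10% FBS and 2 mM L-glutamine at 37°C, 5% CO2. They were exposed to each compound for 24 h, with DMSO as negative and rapamycin as positive control. Cells were then fixed in 4% paraformaldehyde and stained with 3 μg/ml DAPI. High-throughput fluorescence imaging scored LC3-GFP spot number, size and intensity, expressed relative to DMSO. Mean ± SD of triplicates; experiments repeated three times.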
# [3] = system: H4; test: Increase in light chain 3-GFP+ autophagosome vesicle number per cell in human H4 cells at 4.5 uM after 24 hrs by high throughput fluorescence microscopy relative to control; method in brief: as §2
# [4] = system: H4; test: Induction of light chain 3-GFP level in human H4 cells at 4.5 uM after 24 hrs by high throughput fluorescence microscopy relative to control
# Method in brief: (§3)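 H4 cells stably expressing LC3-GFP, grown in DMEM with 10% FBS, penicillin/streptomycin and 2 mM L-glutamine at 37°C, 5% CO2. Cells were seeded in 96-well plates and exposed to library compounds at 3–12 μM for 24 h, then fixed in 4% paraformaldehyde and stained with 3 μg/ml DAPI. LC3-GFP spot number, size and intensity were measured by high-throughput fluorescence microscopy and expressed relative to DMSO. Triplicates, mean ± SD.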
# [5] = system: H4; test: Increase in long-lived protein degradation in human H4 cells after 2 hrs relative to control; design: concentration or dose not given beside the values
# [6] = system: H4; test: Decrease in FYVE-RFP+ vesicle intensity per cell in human H4 cells after 8 hrs relative to control; design: concentration or dose not given beside the values
# Method in brief: (§4)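 H4 cells stably expressing FYVE-RFP (H4-FYVE), grown in DMEM with 10% FBS, penicillin/streptomycin and 2 mM L-glutamine at 37°C, 5% CO2, seeded in 96-well plates and exposed to compound. Fixed in 4% paraformaldehyde, nuclei stained with 3 μg/ml DAPI, FYVE-RFP+ vesicles quantified by high-throughput fluorescence microscopy against DMSO control. Triplicate wells, mean ± SD.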
# [7] = system: H4; test: Increase in long-lived protein degradation in human H4 cells after 1 hr relative to control; design: concentration or dose not given beside the values
# [8] = system: H4; test: Increase in light chain 3-GFP+ autophagosome vesicle area per cell in human H4 cells at 6.5 uM after 24 hrs by high throughput fluorescence microscopy relative to control
# Method in brief: (§5)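 H4 cells stably expressing LC3-GFP, seeded in 96-well plates and exposed to compound for 24 h; fixed in 4% paraformaldehyde, nuclei stained with 3 μg/ml DAPI. Automated fluorescence microscopy scored number, size and intensity of LC3-GFP spots; values expressed relative to DMSO-treated wells, rapamycin positive control. Triplicate wells, mean ± SD; experiments repeated three times.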
# [9] = system: H4; test: Increase in long-lived protein degradation in human H4 cells after 4 hrs relative to control; design: concentration or dose not given beside the values
# [10] = system: H4; test: Decrease in FYVE-RFP+ vesicle intensity per cell in human H4 cells after 4 hrs relative to control; design: concentration or dose not given beside the values; method in brief: as §4
# [11] = system: H4; test: Increase in light chain 3-GFP+ autophagosome vesicle intensity per cell in human H4 cells at 6.5 uM after 24 hrs by high throughput fluorescence microscopy relative to control; method in brief: as §5
# [12] = system: H4; test: Induction of light chain 3-GFP level in human H4 cells at 6.5 uM after 24 hrs by high throughput fluorescence microscopy relative to control
# Method in brief: (§6)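 H4 cells stably expressing LC3-GFP, kept in DMEM/10% FBS at 37°C, 5% CO2, were seeded in 96-well plates and exposed to compound for 24 h. Cells were then fixed in 4% paraformaldehyde and stained with 3 μg/ml DAPI. Automated fluorescence microscopy scored the number, size and intensity of LC3-GFP spots. Values are percent of DMSO wells, in triplicate, mean ± SD. Rapamycin served as positive control.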
# [13] = system: H4; test: Increase in long-lived protein degradation in human H4 cells after 24 hrs relative to control; design: concentration or dose not given beside the values
# [14] = system: H4; test: Decrease in FYVE-RFP+ vesicle intensity per cell in human H4 cells after 2 hrs relative to control; design: concentration or dose not given beside the values; method in brief: as §4
# [15] = system: H4; test: Increase in light chain 3-GFP+ autophagosome vesicle number per cell in human H4 cells at 6.5 uM after 24 hrs by high throughput fluorescence microscopy relative to control; method in brief: as §6
# [16] = system: H4; test: Increase in light chain 3-GFP+ autophagosome vesicle intensity per cell in human H4 cells at 4.3 uM after 24 hrs by high throughput fluorescence microscopy relative to control; method in brief: as §2
# [17] = system: H4; test: Increase in light chain 3-GFP+ autophagosome vesicle area per cell in human H4 cells at 4.3 uM after 24 hrs by high throughput fluorescence microscopy relative to control; method in brief: as §1
# [18] = system: H4; test: Induction of light chain 3-GFP level in human H4 cells at 4.3 uM after 24 hrs by high throughput fluorescence microscopy relative to control; method in brief: as §3
# [19] = system: H4; test: Increase in light chain 3-GFP+ autophagosome vesicle number per cell in human H4 cells at 4.3 uM after 24 hrs by high throughput fluorescence microscopy relative to control; method in brief: as §2
# [20] = system: H4; test: Increase in light chain 3-GFP+ autophagosome vesicle intensity per cell in human H4 cells at 6.1 uM after 24 hrs by high throughput fluorescence microscopy relative to control; method in brief: as §5
# [21] = system: H4; test: Induction of light chain 3-GFP level in human H4 cells at 6.1 uM after 24 hrs by high throughput fluorescence microscopy relative to control; method in brief: as §6
# [22] = system: H4; test: Increase in light chain 3-GFP+ autophagosome vesicle area per cell in human H4 cells at 3.8 uM after 24 hrs by high throughput fluorescence microscopy relative to control; method in brief: as §5
# [23] = system: H4; test: Increase in light chain 3-GFP+ autophagosome vesicle number per cell in human H4 cells at 6.1 uM after 24 hrs by high throughput fluorescence microscopy relative to control; method in brief: as §6
# [24] = system: H4; test: Increase in light chain 3-GFP+ autophagosome vesicle intensity per cell in human H4 cells at 6.3 uM after 24 hrs by high throughput fluorescence microscopy relative to control; method in brief: as §5
# [25] = system: H4; test: Induction of light chain 3-GFP level in human H4 cells at 6.3 uM after 24 hrs by high throughput fluorescence microscopy relative to control; method in brief: as §6
# [26] = system: H4; test: Increase in light chain 3-GFP+ autophagosome vesicle number per cell in human H4 cells at 6.3 uM after 24 hrs by high throughput fluorescence microscopy relative to control; method in brief: as §6
# [27] = system: H4; test: Increase in light chain 3-GFP+ autophagosome vesicle area per cell in human H4 cells at 6.3 uM after 24 hrs by high throughput fluorescence microscopy relative to control; method in brief: as §5
smiles,measurement,setting,value
Cn1cc(C2=C(c3cn(CCCSC(=N)N)c4ccccc34)C(=O)NC2=O)c2ccccc21 [BISINDOLYLMALEIMIDE IX],Activity,[1],190.1%
same,Activity,[2],240.67%
same,Activity,[3],190.07%
same,Activity,[4],50.58%
COc1ccc2c(c[n+](C)c3c4cc5c(cc4ccc23)OCO5)c1OC.[Cl-] [CHELERYTHRINE CHLORIDE],Activity,[5],100.4%
same,Activity,[6],33.84%
same,Activity,[7],101.43%
same,Activity,[8],229.91%
same,Activity,[9],108.72%
same,Activity,[10],22.01%
same,Activity,[11],213.88%
same,Activity,[12],110.26%
same,Activity,[13],106.48%
same,Activity,[14],30.83%
same,Activity,[15],195.46%
COc1cc([C@@H]2c3cc4c(cc3[C@@H](O[C@@H]3O[C@@H]5CO[C@@H](C)O[C@H]5[C@H](O)[C@H]3O)[C@H]3COC(=O)[C@H]23)OCO4)cc(OC)c1O [ETOPOSIDE],Activity,[16],335.9%
same,Activity,[17],306.93%
same,Activity,[18],48.17%
same,Activity,[19],275.6%
CN(C)CCCn1cc(C2=C(c3c[nH]c4ccccc34)C(=O)NC2=O)c2ccccc21 [GF-109203],Activity,[20],211.81%
same,Activity,[21],47.77%
same,Activity,[22],208.08%
same,Activity,[23],198.94%
C/C1=C/C(=O)O[C@@H]2C[C@@H](CC[C@H](C)/C=C\CC1)O[C@@](O)([C@@H]1CSC(=O)N1)C2 [LATRUNCULIN B],Activity,[24],723.64%
same,Activity,[25],27.55%
same,Activity,[26],263.28%
same,Activity,[27],334.83%
C=CCNC1=C2C[C@@H](C)C[C@H](OC)[C@H](O)[C@@H](C)/C=C(\C)[C@H](OC(N)=O)[C@@H](OC)/C=C\C=C(/C)C(=O)NC(=CC1=O)C2=O [TANESPIMYCIN],Activity,[16],385.49%
same,Activity,[17],364.98%
same,Activity,[18],66.89%
same,Activity,[19],293.36%
